Series [1] deals with T1, DNA topoisomerase 1 (Homo sapiens) (UniProt P11387).
T1 sequence (whole entry): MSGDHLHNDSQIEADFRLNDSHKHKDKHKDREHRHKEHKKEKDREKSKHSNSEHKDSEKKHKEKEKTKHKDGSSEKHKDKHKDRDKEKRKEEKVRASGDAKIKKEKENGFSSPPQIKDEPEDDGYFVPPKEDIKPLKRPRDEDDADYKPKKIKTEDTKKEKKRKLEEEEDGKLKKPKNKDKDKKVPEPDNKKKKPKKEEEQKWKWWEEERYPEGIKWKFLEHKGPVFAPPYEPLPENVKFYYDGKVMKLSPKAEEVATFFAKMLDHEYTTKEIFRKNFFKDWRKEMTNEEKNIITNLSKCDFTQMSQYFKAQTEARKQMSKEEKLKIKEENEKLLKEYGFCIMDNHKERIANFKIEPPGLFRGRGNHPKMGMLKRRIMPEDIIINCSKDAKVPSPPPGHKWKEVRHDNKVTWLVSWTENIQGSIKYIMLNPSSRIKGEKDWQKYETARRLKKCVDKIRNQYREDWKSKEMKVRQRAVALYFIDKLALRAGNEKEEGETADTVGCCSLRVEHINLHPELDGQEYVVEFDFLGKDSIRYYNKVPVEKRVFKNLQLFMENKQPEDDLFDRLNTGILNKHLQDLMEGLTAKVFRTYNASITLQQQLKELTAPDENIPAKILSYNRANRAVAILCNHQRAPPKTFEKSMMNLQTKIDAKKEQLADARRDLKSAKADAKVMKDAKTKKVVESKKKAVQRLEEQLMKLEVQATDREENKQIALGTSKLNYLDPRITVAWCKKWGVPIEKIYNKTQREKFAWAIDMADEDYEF
As to the kind of experiment: Inhibition of human topoisomerase 1 assessed as topoisomerase poison activity by measuring generation of open circular DNA using supercoiled pUC19 DNA at 5 to 50 uM by agarose gel electrophoresis. A digest of the protocol:
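Supercoiled pUC19 plasmid was incubated with human topoisomerase I and graded compound concentrations. Reactions were stopped with SDS and proteinase K. DNA forms were resolved on 1% agarose in TBE (2 h, 120 V), post-stained with ethidium bromide and photographed under UV. Poisoning was read as appearance of nicked DNA, with camptothecin as the positive control.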

The test system of series [2] is Calf thymus DNA. As to the kind of experiment: Binding affinity to calf thymus DNA assessed as change in melting temperature at drug/ base pair ratio of 0.25 by spectrophotometry. The format is nucleic-acid assay. As to conditions: Bos taurus. The method in brief:
(§1)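 CT-DNA absorbance followed at 260 nm from 20 to 100 °C, rising 1 °C per min, in BPE buffer, with or without compound at drug/base-pair ratio 0.25 or 0.5. Tm taken as midpoint of the hyperchromic transition from first-derivative plots. ΔTm is Tm with compound minus Tm of DNA alone.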

For series [3], the system named is SW-620. As to the kind of experiment: Induction of cell cycle arrest on human SW620 cells assessed as accumulation at S phase at 50 uM after 48 hrs by propidium iodide staining based flow cytometry (reference value: 39.4 +/- 0.2%). It is filed as functional. As to conditions: in the assay text read “after 24 hrs” for “after 48 hrs”. The method in brief: (§2)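 HepG2 or SW620 cells were seeded at 25000 per well. After 24 h they were treated, then harvested 24 or 48 h later. Attached cells were trypsinized, pooled with floating cells, PBS-washed and fixed in 70% ethanol. Cells were stained with PI 1 µg/mL plus RNase A 0.2 µg/mL, and 10 000 events were acquired by flow cytometry. Phase percentages come from DNA histograms, in duplicate, with ANOVA at p < 0.05.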

Series [4] deals with SW-620. As to the kind of experiment: Induction of apoptosis in human SW620 cells assessed as enlarged cells level at 50 uM after 24 hrs by Annexin V-Fluos staining based fluorescent microscopy. The format is functional, cell-based. The method in brief: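 Cells seeded on chamber slides at 4000 per well and treated 24 h (HepG2 at 25 or 50 µM; SW620 at 50 µM). Incubated 15 min with Annexin V-Fluos reagent plus propidium iodide, washed in PBS, and examined by fluorescence microscopy for morphology and labelling.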

For series [5], the system named is MCF7. As to the kind of experiment: Antiproliferative activity against human MCF7 cells assessed as inhibition of cell proliferation after 72 hrs by MTT assay. The format is functional, cell-based. The method in brief: (§3)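 Cells grown as monolayers in DMEM with 10% FBS, 2 mM L-glutamine, penicillin/streptomycin, 37 °C, 5% CO2. Seeded at 5000/well on day 0. Compounds added after 24 h as five serial dilutions (0,01 to 100 µM), DMSO ≤0.1%, then 72 h. MTT read-out converted to percentage growth. IC50 by linear regression; quadruplicates in three experiments.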
In general terms: Tetrazolium dyes change colour on reduction, which living cells bring about.

Series [6] has as its system Calf thymus DNA. Briefly: Binding affinity to calf thymus DNA assessed as change in melting temperature at drug/ base pair ratio of 0.5 by spectrophotometry. It is filed as nucleic-acid assay. As to conditions: Bos taurus. A digest of the protocol: as §1
Series [7] relates to HeLa. As to the kind of experiment: Antiproliferative activity against human HeLa cells assessed as inhibition of cell proliferation after 72 hrs by MTT assay. It is filed as functional, cell-based. A digest of the protocol: as §3
Series [8] relates to SW-620. Briefly: Induction of cell cycle arrest on human SW620 cells assessed as accumulation at G1 phase at 20 uM after 48 hrs by propidium iodide staining based flow cytometry (reference value: 38.1 +/- 1.1%). The format is functional. As to conditions: in the assay text read “after 24 hrs” for “after 48 hrs”. A digest of the protocol:
as §2
A general note: In flow cytometry, cells or beads pass a laser one at a time.

Series [9] deals with Calf thymus DNA. Briefly: Binding affinity to calf thymus DNA at 50 uM circular dichroism spectroscopy. The format is nucleic-acid assay. As to conditions: Bos taurus. A digest of the protocol:
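CD spectra recorded from 480 to 230 nm, 10 mm path, 20 °C, in BPE buffer. CT-DNA (50 µM) incubated with compound rising from 1 to 60 µM or to 80 µM. Compound without DNA served as the control for intrinsic CD.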
(Circular dichroism is widely used to follow secondary structure.)

For series [10], the system named is BJ. Briefly: Antiproliferative activity against human BJ cells assessed as inhibition of cell proliferation after 72 hrs by MTT assay. It is filed as cell-based. As to conditions: 72 h. A digest of the protocol:
as §3

For series [11], the system named is Nucleic Acid. Briefly: Induction of DNA intercalation in supercoiled pUC19 DNA in presence of human topoisomerase 1 assessed as effect on topoisomerase 1-mediated DNA relaxation at 5 to 50 uM by agarose gel electrophoresis. It is filed as nucleic-acid assay. As to conditions: Escherichia coli. The method in brief: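 Supercoiled pUC19 incubated with human topoisomerase I and graded compound concentrations. Stopped with SDS/proteinase K. DNA forms resolved on 1% agarose in TBE, 2 h at 120 V, stained post-run with ethidium bromide and viewed under UV. Camptothecin was the topo I poison control.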

Series [12] has as its system SW-620. As to the kind of experiment: Induction of cell cycle arrest on human SW620 cells assessed as accumulation at G2/M phase at 20 uM after 48 hrs by propidium iodide staining based flow cytometry (reference value: 22.5 +/- 0.9%). It is filed as functional. As to conditions: in the assay text read “after 24 hrs” for “after 48 hrs”. A digest of the protocol:
as §2

The test system of series [13] is SW-620. Briefly: Induction of cell cycle arrest on human SW620 cells assessed as accumulation at subG1 phase at 50 uM after 48 hrs by propidium iodide staining based flow cytometry (reference value: 12.1 +/- 0.3%). As to conditions: in the assay text read “after 24 hrs” for “after 48 hrs”. It is filed as functional. The method in brief:
as §2

Series [14] has as its system SW-620. Briefly: Induction of cell cycle arrest on human SW620 cells assessed as accumulation at G1 phase at 50 uM after 48 hrs by propidium iodide staining based flow cytometry (reference value: 38.1 +/- 1.1%). The format is functional. As to conditions: in the assay text read “after 24 hrs” for “after 48 hrs”. The method in brief:
as §2

The subject of series [15] is HepG2. Briefly: Antiproliferative activity against human HepG2 cells assessed as inhibition of cell proliferation after 72 hrs by MTT assay. The format is functional, cell-based. The method in brief: as §3
In series [16] the test system is SW-620. As to the kind of experiment: Induction of cell cycle arrest on human SW620 cells assessed as accumulation at S phase at 20 uM after 48 hrs by propidium iodide staining based flow cytometry (reference value: 39.4 +/- 0.2%). It is filed as functional. As to conditions: in the assay text read “after 24 hrs” for “after 48 hrs”. A digest of the protocol:
as §2

The test system of series [17] is SW-620. As to the kind of experiment: Induction of cell cycle arrest on human SW620 cells assessed as accumulation at subG1 phase at 20 uM after 48 hrs by propidium iodide staining based flow cytometry (reference value: 12.1 +/- 0.3%). It is filed as functional. As to conditions: in the assay text read “after 24 hrs” for “after 48 hrs”. The method in brief: as §2

Series [18] concerns SW-620. As to the kind of experiment: Induction of cell cycle arrest on human SW620 cells assessed as accumulation at G2/M phase at 50 uM after 48 hrs by propidium iodide staining based flow cytometry (reference value: 22.5 +/- 0.9%). The format is functional. As to conditions: in the assay text read “after 24 hrs” for “after 48 hrs”. A digest of the protocol:
as §2

Series [19] is described as follows: (§4) Antiproliferative activity against human SW620 cells assessed as inhibition of cell proliferation after 72 hrs by MTT assay. It is filed as functional, cell-based, SW-620. As to conditions: Homo sapiens, SW-620, 72 h. A digest of the protocol:
as §3

In series [20] the test system is SW-620. Described as §4. It is filed as functional, cell-based. The method in brief: as §3

SMILES strings stand for the structures. Active and inactive are the calls of the source. The rule behind the calls is not given here.

As for `Cl.c1ccc2c(c1)CN(c1ccc(C3=NCCN3)nc1)/C2=N/c1ccc(C2=NCCN2)nc1`, the inhibition entry in [1] is “inactive”. Also, the ΔTm (usually the change in melting temperature against a reference sample) is 12.2 °C in series [2] and 17.3 °C in series [6]. In addition, the Activity in [3] was 36.2%; in series [8], 19.6%; in [12], 40%; in series [13], 7.8%; in [14] it was 22.1%; in series [16] it was 40.4%. Further, the values for the Activity in series [17] and in series [18] were 7.5% and 41.7%, respectively. Moreover, the outcome in [4], in series [9] and in series [11] was Active. Moreover, the inhibition result in series [5], in [7], in series [15] and in series [20] was “Dose-dependent effect” each time. The IC50 (in general, the midpoint of a concentration-inhibition curve) in [5] (Homo sapiens, MCF7, 72 h) amounted to 3.76 µM; in series [7] (Homo sapiens, HeLa, 72 h), 6.25 µM; in series [10] (Homo sapiens, BJ), 4.26 µM; in [15] (HepG2, 72 h) it was 20.5 µM; in series [19] it was 5.26 µM. Also, the “inhibition (INH)” value in series [10] (human, bj) is “Dose-dependent effect”.

(Values after ChEMBL document CHEMBL3352181, “Novel phenyl and pyridyl substituted derivatives of isoindolines: Synthesis, antitumor activity and DNA binding features” (Eur J Med Chem, 2014).)
